The text below walks through data of ChEMBL document CHEMBL1138390, “Synthesis and biological evaluation of novel T-type calcium channel blockers” (Bioorg Med Chem Lett, 2007).

The species named for assay [1] is Homo sapiens. The experiment in a line: Selectivity index, ratio of T-type calcium channel Cav3.1 to N-type calcium channel at 10 uM.
The target of assay [2] is Voltage-dependent T-type calcium channel subunit alpha-1H (Homo sapiens) (UniProt O95180). As to the kind of experiment: Inhibition of T-type calcium channel Cav3.2 expressed in Xenopus oocytes coexpressing alpha-1H subunit at 100 uM by two-electrode voltage clamp method. For orientation: Two-electrode voltage clamp holds a large cell at a set potential and records current.
Voltage-dependent T-type calcium channel subunit alpha-1H (Homo sapiens), sequence (O95180 whole entry): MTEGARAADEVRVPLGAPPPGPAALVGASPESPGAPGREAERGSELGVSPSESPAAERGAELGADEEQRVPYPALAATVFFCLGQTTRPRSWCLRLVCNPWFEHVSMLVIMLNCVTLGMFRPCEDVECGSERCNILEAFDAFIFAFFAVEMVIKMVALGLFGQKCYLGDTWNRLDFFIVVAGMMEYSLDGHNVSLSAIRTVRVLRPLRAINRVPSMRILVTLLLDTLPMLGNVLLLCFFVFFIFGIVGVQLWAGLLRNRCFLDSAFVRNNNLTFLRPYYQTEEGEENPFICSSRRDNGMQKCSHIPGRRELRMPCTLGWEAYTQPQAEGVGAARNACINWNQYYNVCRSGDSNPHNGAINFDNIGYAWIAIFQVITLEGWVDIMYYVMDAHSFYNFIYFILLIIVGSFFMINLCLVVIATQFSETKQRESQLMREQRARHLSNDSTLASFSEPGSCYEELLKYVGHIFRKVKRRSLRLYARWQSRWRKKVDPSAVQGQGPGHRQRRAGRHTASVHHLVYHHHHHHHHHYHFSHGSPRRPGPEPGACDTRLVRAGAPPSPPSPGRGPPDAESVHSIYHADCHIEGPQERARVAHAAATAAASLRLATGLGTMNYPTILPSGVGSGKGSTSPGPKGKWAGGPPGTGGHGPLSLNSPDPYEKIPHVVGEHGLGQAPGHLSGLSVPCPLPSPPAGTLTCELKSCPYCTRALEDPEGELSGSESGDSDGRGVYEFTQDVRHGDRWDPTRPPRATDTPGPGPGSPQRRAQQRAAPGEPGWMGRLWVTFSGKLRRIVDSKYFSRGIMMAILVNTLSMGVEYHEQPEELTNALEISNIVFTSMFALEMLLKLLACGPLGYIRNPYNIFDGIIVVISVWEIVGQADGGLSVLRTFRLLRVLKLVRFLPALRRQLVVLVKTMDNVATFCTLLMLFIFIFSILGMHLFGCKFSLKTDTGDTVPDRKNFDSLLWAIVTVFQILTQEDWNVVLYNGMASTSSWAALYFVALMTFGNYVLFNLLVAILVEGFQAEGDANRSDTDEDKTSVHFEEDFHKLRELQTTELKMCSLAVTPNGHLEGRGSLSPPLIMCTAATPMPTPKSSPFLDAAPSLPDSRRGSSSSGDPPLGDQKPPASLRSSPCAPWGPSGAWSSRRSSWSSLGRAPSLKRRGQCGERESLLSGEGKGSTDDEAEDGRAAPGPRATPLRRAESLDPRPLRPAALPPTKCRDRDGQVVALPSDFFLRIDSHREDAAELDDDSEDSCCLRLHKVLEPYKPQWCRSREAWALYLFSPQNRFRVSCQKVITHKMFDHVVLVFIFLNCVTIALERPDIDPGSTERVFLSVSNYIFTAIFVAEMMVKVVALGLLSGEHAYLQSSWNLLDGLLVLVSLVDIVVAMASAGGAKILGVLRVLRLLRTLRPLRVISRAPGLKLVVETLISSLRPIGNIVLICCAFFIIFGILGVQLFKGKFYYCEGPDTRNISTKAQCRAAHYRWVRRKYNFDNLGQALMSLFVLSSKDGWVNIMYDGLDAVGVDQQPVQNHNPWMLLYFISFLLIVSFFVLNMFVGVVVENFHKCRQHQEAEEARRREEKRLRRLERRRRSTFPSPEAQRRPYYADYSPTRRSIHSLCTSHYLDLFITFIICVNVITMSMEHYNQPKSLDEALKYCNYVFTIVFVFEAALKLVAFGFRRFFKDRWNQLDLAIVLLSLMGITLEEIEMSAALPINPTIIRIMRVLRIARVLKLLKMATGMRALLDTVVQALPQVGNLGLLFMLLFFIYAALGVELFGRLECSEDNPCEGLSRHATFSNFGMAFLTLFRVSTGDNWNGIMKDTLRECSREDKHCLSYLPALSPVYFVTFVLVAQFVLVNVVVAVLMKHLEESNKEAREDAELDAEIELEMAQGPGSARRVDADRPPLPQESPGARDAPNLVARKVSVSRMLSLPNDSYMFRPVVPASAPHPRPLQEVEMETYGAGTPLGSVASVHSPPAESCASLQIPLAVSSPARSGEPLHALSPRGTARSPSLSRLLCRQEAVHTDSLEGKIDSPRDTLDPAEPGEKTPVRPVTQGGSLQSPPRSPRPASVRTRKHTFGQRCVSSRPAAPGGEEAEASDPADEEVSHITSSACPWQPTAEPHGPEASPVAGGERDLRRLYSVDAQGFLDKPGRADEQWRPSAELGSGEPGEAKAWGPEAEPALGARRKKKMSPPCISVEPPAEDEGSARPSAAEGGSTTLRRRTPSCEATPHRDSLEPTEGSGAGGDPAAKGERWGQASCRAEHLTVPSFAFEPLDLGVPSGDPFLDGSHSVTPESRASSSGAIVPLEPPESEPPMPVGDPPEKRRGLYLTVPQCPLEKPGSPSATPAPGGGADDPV

The target in assay [3] is T1, Voltage-dependent T-type calcium channel subunit alpha-1G (Homo sapiens, UniProt O43497). As to the kind of experiment: Inhibition of T-type calcium channel Cav3.1 expressed in HEK293 cells co-expressing alpha1G subunit at 10 uM by whole-cell patch clamp method. The assay is classed as cell-based. The essentials: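 α1G T-type channel expressed in HEK293 cells, whole-cell patch clamp. Percent inhibition of α1G currents at a single test concentration, given as mean ± SE from n ≥ 4 repeats. IC50 is the molar concentration giving 50% current inhibition, obtained by fitting raw data to dose–response curves.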
T1 sequence (O43497 whole entry): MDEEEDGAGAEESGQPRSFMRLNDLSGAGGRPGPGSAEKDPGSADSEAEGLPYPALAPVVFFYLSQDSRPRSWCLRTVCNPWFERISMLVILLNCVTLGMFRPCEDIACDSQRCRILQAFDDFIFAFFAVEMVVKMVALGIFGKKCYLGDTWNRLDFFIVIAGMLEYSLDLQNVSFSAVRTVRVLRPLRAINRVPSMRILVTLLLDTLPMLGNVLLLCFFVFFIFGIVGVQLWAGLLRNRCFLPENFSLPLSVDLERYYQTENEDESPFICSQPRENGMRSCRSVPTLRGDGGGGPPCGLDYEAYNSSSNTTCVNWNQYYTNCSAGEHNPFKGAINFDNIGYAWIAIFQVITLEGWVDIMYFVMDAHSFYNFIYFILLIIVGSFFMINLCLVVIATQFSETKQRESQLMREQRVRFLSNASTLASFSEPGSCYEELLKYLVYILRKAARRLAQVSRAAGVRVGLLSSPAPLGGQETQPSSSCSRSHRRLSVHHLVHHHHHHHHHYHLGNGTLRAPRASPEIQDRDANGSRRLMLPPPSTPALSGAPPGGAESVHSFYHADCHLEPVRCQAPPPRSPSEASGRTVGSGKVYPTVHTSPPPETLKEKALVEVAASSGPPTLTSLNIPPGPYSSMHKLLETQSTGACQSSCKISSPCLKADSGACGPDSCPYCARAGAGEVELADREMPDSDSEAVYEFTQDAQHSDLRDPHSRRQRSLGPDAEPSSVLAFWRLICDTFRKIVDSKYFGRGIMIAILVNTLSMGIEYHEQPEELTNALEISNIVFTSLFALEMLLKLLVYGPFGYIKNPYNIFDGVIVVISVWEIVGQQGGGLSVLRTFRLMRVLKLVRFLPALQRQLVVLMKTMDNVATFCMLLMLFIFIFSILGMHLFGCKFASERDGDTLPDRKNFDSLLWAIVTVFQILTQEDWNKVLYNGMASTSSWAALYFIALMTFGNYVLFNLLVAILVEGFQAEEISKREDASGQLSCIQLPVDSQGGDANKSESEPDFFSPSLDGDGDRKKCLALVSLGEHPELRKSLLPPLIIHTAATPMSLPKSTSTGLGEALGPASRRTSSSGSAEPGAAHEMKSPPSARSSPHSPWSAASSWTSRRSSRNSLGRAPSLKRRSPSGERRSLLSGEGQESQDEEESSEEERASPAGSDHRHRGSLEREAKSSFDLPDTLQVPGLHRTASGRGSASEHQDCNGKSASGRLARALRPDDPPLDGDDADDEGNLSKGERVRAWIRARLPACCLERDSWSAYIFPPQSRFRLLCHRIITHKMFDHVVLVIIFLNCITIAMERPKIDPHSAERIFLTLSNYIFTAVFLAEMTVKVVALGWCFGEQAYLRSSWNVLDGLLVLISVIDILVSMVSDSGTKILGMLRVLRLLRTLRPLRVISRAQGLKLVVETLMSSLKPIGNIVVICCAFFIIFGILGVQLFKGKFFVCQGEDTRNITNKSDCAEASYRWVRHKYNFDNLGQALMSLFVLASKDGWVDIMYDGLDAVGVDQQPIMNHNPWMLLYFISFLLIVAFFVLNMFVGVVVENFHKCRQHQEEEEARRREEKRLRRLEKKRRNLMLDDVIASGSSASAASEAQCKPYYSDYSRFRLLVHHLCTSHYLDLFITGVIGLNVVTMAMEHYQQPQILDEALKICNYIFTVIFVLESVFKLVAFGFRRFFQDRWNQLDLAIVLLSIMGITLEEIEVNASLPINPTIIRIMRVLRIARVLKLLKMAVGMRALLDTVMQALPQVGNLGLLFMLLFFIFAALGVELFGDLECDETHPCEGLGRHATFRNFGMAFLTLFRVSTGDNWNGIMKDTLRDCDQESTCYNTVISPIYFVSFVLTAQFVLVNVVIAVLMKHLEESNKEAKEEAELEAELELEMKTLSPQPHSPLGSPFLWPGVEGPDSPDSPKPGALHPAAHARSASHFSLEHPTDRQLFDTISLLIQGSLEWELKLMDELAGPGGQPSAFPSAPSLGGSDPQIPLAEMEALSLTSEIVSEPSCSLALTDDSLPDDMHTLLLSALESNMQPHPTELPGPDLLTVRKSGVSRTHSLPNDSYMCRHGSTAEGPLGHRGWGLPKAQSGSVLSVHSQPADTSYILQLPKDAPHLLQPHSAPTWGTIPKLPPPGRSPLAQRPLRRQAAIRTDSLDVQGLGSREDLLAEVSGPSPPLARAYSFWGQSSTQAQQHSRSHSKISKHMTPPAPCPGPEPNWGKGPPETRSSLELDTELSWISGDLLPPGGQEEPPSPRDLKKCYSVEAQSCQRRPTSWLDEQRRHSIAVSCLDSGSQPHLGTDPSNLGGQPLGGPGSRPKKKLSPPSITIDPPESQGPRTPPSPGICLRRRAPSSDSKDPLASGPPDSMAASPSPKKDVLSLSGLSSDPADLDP
(Patch clamp records ionic current or voltage across a cell membrane.)

Assay [4] addresses T1, Voltage-dependent T-type calcium channel subunit alpha-1G. As to the kind of experiment: Inhibition of T-type calcium channel Cav3.1 expressed in HEK293 cells co-expressing alpha1G subunit by whole-cell patch clamp method. The assay is classed as cell-based.
In assay [5] the target is Voltage-dependent N-type calcium channel subunit alpha-1B (Homo sapiens) (UniProt Q00975). The experiment in a line: Inhibition of N-type calcium channel expressed in HEK293 cells co-expressing Alpha-1B subunit at 10 uM. The assay is classed as cell-based. In short, it runs like this: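 N-type α1B channel expressed in HEK293 cells. Percent current inhibition at a single test concentration, reported as mean ± SE from n ≥ 4 repeated measurements. Inhibition below 1% was recorded as no blocking.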

Consider `COC(=O)CC1c2ccccc2N=C(NCCCCCN)N1c1ccc(-c2ccccc2)cc1` (stereo unspecified), for which, in assay [1], the Ratio is above 100.
Turning to `COC(=O)CC1c2ccccc2N=C(N(C)CCCCCN2CCCC2)N1c1ccc(-c2ccccc2)cc1` (stereo unspecified), the inhibition in assay [2] was 88%; in assay [3] it was 94.9%; in assay [5], 36.5%. In assay [1], the Ratio was 2.6. In addition, the half-maximal inhibitory concentration (IC50) in assay [4] is 0.34 µM.
On to `NCCCCCNC1=Nc2ccccc2C(CC(=O)NCc2ccccc2)N1c1ccc(-c2ccccc2)cc1` (stereo unspecified), for which the Ratio in assay [1] turned out to be 10.1.
Turning to `CN(CCCCCN1CCCC1)C1=Nc2ccccc2C(CC(=O)NCc2ccccc2)N1c1ccccc1` (stereo unspecified), the figures for the inhibition in assay [2], in assay [3] and in assay [5] were 82.7%, 68.1% and 46.3%, respectively. Moreover, the Ratio in assay [1] turned out to be 1.5. In addition, in assay [4], the IC50 turned out to be 4.2 µM.
As to `CN(CCCCCN1CCCC1)C1=Nc2ccccc2C(CC(=O)NCc2ccccc2)N1c1ccc(-c2ccccc2)cc1` (stereo unspecified), the values for the inhibition in assay [2], in assay [3] and in assay [5] were 95.5%, 88.1% and 11.7%, respectively. Moreover, in assay [1], the Ratio is 7.5.
In the case of `COC(=O)CC1c2ccccc2N=C(N(C)CCCCCN2CCCC2)N1c1ccccc1` (stereo unspecified), the inhibition is 47.7% in assay [2], 59.5% in assay [3] and 10.7% in assay [5]. The Ratio in assay [1] stood at 5.6. Further, the IC50 in assay [4] came out at 5.84 µM.

Usually inhibition stands for the change of the read-out against control, counted positive when it falls. By IC50 is commonly meant the concentration at which inhibition is half-maximal.
